Source: ChEMBL document CHEMBL1145777 (J Med Chem, 2003)

Assays:
[1] = Binding affinity towards Opioid receptor delta 1 from guinea pig brain using [3H]naltrindole as radioligand
Mu-type opioid receptor [2] = target: Mu-type opioid receptor (Cavia porcellus, UniProt P97266); experiment: Binding affinity towards Opioid receptor mu 1 from guinea pig brain using [3H]DAMGO as radioligand
[3] = target: Kappa-type opioid receptor (Cavia porcellus, UniProt P41144); experiment: Binding affinity towards Opioid receptor kappa 1 from guinea pig brain using [3H]U-69593 as radioligand
Procedure, shortened: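 Uses 1 nM [3H]U69,593 with guinea pig brain membrane protein (500 µg), 12 concentrations, 50 mM Tris-HCl pH 7.5, 60 min at 25 °C. Nonspecific binding with 10 µM naloxone. Filters pre-soaked in 0.1% polyethylenimine; bound label counted.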

[4] = target: T1, Kappa-type opioid receptor (Homo sapiens, UniProt P41145); experiment: (§1) Incorporation of [35S]GTP-gamma-S, into CHO membranes expressing human Opioid receptor kappa 1; assay type: functional
Mu-type opioid receptor [5] = target: T2, Mu-type opioid receptor (Homo sapiens, UniProt P35372); experiment: Incorporation of [35S]GTP-gamma-S, into CHO membranes expressing human Opioid receptor mu 1; assay type: functional
[6] = target: Kappa-type opioid receptor (Cavia porcellus) (UniProt P41144); experiment: Ratio of binding affinity of Opioid receptor kappa 1 to Opioid receptor mu 1 to Opioid receptor delta 1; kappa:mu:delta = 11:7:1
Mu-type opioid receptor [7] = target: T2, Mu-type opioid receptor; experiment: Incorporation of [35S]- GTPgammaS into CHO membranes expressing human Opioid receptor mu 1
[8] = target: T1, Kappa-type opioid receptor; experiment: as §1; assay type: functional; remark: listed apart in the source
[9] = target: Kappa-type opioid receptor (Cavia porcellus) (UniProt P41144); experiment: Ratio of binding affinity of Opioid receptor kappa 1 to Opioid receptor mu 1 to Opioid receptor delta 1; kappa:mu:delta = 9:5:1
[10] = target: Kappa-type opioid receptor (Cavia porcellus) (UniProt P41144); experiment: Ratio of binding affinity of Opioid receptor kappa 1 to Opioid receptor mu 1 to Opioid receptor delta 1; kappa:mu:delta = 5:4:1
[11] = target: Kappa-type opioid receptor (Cavia porcellus) (UniProt P41144); experiment: Ratio of binding affinity of Opioid receptor kappa 1 to Opioid receptor mu 1 to Opioid receptor delta 1; kappa:mu:delta = 16:14:1
[12] = target: Kappa-type opioid receptor (Cavia porcellus) (UniProt P41144); experiment: Ratio of binding affinity of Opioid receptor kappa 1 to Opioid receptor mu 1 to Opioid receptor delta 1; kappa:mu:delta = 1:1:1
[13] = target: Kappa-type opioid receptor (Cavia porcellus) (UniProt P41144); experiment: Ratio of binding affinity of Opioid receptor kappa 1 to Opioid receptor mu 1 to Opioid receptor delta 1; kappa:mu:delta = 47:26:1
[14] = target: Kappa-type opioid receptor (Cavia porcellus) (UniProt P41144); experiment: Ratio of binding affinity of Opioid receptor kappa 1 to Opioid receptor mu 1 to Opioid receptor delta 1; kappa:mu:delta = 150:7:1
[15] = target: Kappa-type opioid receptor (Cavia porcellus) (UniProt P41144); experiment: Ratio of binding affinity of Opioid receptor kappa 1 to Opioid receptor mu 1 to Opioid receptor delta 1; kappa:mu:delta = 29:18:1
[16] = target: Kappa-type opioid receptor (Cavia porcellus) (UniProt P41144); experiment: Ratio of binding affinity of Opioid receptor kappa 1 to Opioid receptor mu 1 to Opioid receptor delta 1; kappa:mu:delta = 28:12:1

Mu-type opioid receptor (Cavia porcellus, UniProt P97266), sequence (P97266 whole entry): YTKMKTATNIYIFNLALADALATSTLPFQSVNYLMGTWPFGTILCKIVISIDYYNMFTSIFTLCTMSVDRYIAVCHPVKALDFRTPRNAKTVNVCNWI
T1 sequence (P41145 whole entry): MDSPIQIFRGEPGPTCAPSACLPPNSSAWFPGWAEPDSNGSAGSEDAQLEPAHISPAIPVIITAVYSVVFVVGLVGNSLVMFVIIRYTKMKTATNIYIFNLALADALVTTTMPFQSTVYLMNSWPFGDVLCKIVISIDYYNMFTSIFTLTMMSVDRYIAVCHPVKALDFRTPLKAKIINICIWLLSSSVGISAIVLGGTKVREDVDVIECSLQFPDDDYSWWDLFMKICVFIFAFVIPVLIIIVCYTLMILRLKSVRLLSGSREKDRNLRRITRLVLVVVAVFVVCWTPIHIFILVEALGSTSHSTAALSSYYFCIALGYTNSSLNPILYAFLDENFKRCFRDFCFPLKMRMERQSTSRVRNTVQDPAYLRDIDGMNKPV
T2 sequence (P35372 whole entry): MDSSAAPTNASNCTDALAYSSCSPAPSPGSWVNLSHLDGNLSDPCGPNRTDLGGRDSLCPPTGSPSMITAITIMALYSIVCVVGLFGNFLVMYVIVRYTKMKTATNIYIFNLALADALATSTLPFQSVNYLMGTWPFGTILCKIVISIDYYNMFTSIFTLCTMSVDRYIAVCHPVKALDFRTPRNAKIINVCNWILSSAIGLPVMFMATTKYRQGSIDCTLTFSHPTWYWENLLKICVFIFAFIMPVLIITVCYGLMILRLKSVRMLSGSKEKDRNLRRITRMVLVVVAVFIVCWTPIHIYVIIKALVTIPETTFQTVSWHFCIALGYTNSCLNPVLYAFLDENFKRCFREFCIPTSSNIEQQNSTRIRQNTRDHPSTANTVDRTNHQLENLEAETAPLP
Kappa-type opioid receptor (Cavia porcellus, UniProt P41144), sequence (P41144 whole entry): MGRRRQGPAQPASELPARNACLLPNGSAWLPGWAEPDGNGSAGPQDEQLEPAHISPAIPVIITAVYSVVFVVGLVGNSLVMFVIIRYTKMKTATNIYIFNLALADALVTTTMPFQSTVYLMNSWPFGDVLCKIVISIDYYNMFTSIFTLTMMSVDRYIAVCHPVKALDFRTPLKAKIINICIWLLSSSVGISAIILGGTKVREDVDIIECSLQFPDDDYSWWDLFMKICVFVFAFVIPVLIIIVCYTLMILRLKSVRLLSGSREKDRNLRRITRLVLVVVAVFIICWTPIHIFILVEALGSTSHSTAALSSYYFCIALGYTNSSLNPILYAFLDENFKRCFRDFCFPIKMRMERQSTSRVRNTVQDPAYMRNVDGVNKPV
Kappa-type opioid receptor (Cavia porcellus), sequence (P41144 whole entry): as above

SMILES: C[C@H]1C2Cc3ccc(NCc4ccccc4)cc3[C@@]1(C)CCN2CC1CC1 (stereo in doubt; 25)
- Ki [1]: 57 nM

SMILES: COc1cccc(Nc2ccc3c(c2)[C@@]2(C)CCN(CC4CC4)C(C3)[C@@H]2C)c1
- Ki (Mu-type opioid receptor [2]): 1.8 nM
- Ki [3]: 1 nM

SMILES: C[C@H]1[C@H]2Cc3ccc(Nc4ccccc4)cc3[C@@]1(C)CCN2CC1CC1 (stereo in doubt; 10) [listing 1 of 2 here]
- Ki [1]: 9.4 nM

SMILES: CNc1ccc2c(c1)[C@@]1(C)CCN(CC3CC3)C(C2)[C@@H]1C
- Ki [1]: 470 nM

SMILES: CC[C@@]12CCN(CC3CC3)C(C(=O)c3ccc(O)cc31)[C@@H]2C (single isomer, unassigned; (-))
- Emax [4]: 170%
- Emax (Mu-type opioid receptor [5]): 70%

SMILES: C[C@H]1[C@H]2Cc3ccc(O)cc3[C@]1(C)CCN2CC1CC1 (stereo in doubt; (-)2)
- Emax [4]: 100%
- Emax (Mu-type opioid receptor [5]): 50%

SMILES: C[C@H]1C2Cc3ccc(N(C)C)cc3[C@@]1(C)CCN2CC1CC1 (stereo in doubt; 30)
- Ki [1]: 1500 nM

SMILES: C[C@H]1[C@H]2Cc3ccc(Nc4ccccc4)cc3[C@@]1(C)CCN2CC1CC1 (stereo in doubt; 10) [listing 2 of 2 here]
- Ratio [6]: 11

SMILES: CC[C@@]12CCN(CC3CC3)C(C(=O)c3ccc(O)cc31)[C@@H]2C (single isomer, unassigned; (-)) [ETHYLKETOCYCLAZOCINE]
- Ki (Mu-type opioid receptor [2]): 0.73 nM
- EC50 (Mu-type opioid receptor [7]): 5.5 nM

SMILES: C[C@H]1C2Cc3ccc(Nc4cccnc4)cc3[C@@]1(C)CCN2CC1CC1
- Emax [4]: 90%
- Ki (Mu-type opioid receptor [2]): 0.64 nM
- Ki [3]: 0.5 nM
- EC50 [8]: 10 nM

SMILES: C[C@H]1[C@H]2Cc3ccc(Nc4ccccc4)cc3[C@@]1(C)CCN2CC1CC1 (stereo in doubt; (+)12)
- Ki [1]: 270 nM

SMILES: CC[C@@]12CCN(CC3CC3)C(C(=O)c3ccc(O)cc31)[C@@H]2C (single isomer, unassigned; (+)) [ETHYLKETOCYCLAZOCINE]
- Ki (Mu-type opioid receptor [2]): 320 nM

SMILES: CC[C@@]12CCN(CC3CC3)C(C(=O)c3ccc(N)cc31)[C@@H]2C (single isomer, unassigned; (-))
- Ki (Mu-type opioid receptor [2]): 2.7 nM
- Ki [3]: 1.1 nM
- EC50 (Mu-type opioid receptor [7]): 92 nM
- EC50 [8]: 2.8 nM

SMILES: C[C@H]1[C@H]2Cc3ccc(Nc4ccccc4)cc3[C@@]1(C)CCN2CC1CC1 [listing 1 of 2 here]
- EC50 (Mu-type opioid receptor [7]): 15 nM
- EC50 [8]: 3.8 nM

SMILES: C[C@H]1C2Cc3ccc(NCc4ccccc4)cc3[C@@]1(C)CCN2CC1CC1 (single isomer, unassigned; (-))
- Ki [1]: 54 nM

SMILES: C[C@H]1C2Cc3cc4c(cc3[C@@]1(C)CCN2CC1CC1)[nH]c1ccccc14
- Ki [3]: 9.6 nM

SMILES: C[C@H]1C2Cc3ccc(NCc4ccc(Cl)cc4)cc3[C@@]1(C)CCN2CC1CC1
- Ki (Mu-type opioid receptor [2]): 8.8 nM
- Ki [3]: 7.2 nM

SMILES: C[C@H]1[C@H]2Cc3ccc(Nc4ccccc4)cc3[C@@]1(C)CCN2CC1CC1 [listing 2 of 2 here]
- Emax [4]: 120%
- Emax (Mu-type opioid receptor [5]): 50%

SMILES: CC[C@@]12CCN(CC3CC3)C(C(=O)c3ccc(N)cc31)[C@@H]2C (single isomer, unassigned; (+)) [listing 1 of 2 here]
- Ratio [9]: 9

SMILES: C[C@H]1C2Cc3ccc(N(C)C)cc3[C@@]1(C)CCN2CC1CC1 (single isomer, unassigned; (-))
- Ki (Mu-type opioid receptor [2]): 46 nM
- Ki [3]: 18 nM

SMILES: CC[C@@]12CCN(CC3CC3)C(C(=O)c3ccc(N)cc31)[C@@H]2C (stereo in doubt; 44) [listing 1 of 2 here]
- Ki (Mu-type opioid receptor [2]): 7.3 nM
- Ki [3]: 0.34 nM
- EC50 (Mu-type opioid receptor [7]): 62 nM
- EC50 [8]: 4.4 nM

SMILES: CC[C@@]12CCN(CC3CC3)C(C(=O)c3ccc(Nc4ccccc4)cc31)[C@@H]2C
- Emax [4]: 110%
- Ki (Mu-type opioid receptor [2]): 10 nM
- Emax (Mu-type opioid receptor [5]): 70%
- Ki [3]: 2.2 nM
- EC50 (Mu-type opioid receptor [7]): 22 nM
- EC50 [8]: 5.9 nM

SMILES: C[C@H]1[C@H]2Cc3ccc(N)cc3[C@@]1(C)CCN2CC1CC1
- Emax [4]: 80%
- Ki [1]: 12 nM
- EC50 [8]: 20 nM

SMILES: C[C@H]1[C@H]2Cc3ccc(O)cc3[C@]1(C)CCN2CC1CC1 (stereo in doubt; (-)2) [CYCLAZOCINE]
- EC50 [8]: 1.2 nM

SMILES: C[C@@H]1[C@@H]2Cc3ccc(N)cc3[C@]1(C)CCN2CC1CC1
- Ki (Mu-type opioid receptor [2]): 780 nM
- Ki [3]: 506 nM

SMILES: C[C@H]1C2C(=O)c3ccc(N)cc3[C@@]1(C)CCN2CC1CC1
- Emax [4]: 70%
- Ki (Mu-type opioid receptor [2]): 3.6 nM
- Emax (Mu-type opioid receptor [5]): 80%
- Ki [3]: 0.8 nM
- EC50 (Mu-type opioid receptor [7]): 180 nM
- EC50 [8]: 9.7 nM

SMILES: C[C@H]1[C@H]2Cc3ccc(Nc4ccccc4)cc3[C@@]1(C)CCN2C[C@@H]1CCCO1
- Ki (Mu-type opioid receptor [2]): 2.8 nM
- Ki [3]: 2 nM

SMILES: C[C@H]1C2Cc3ccc(Nc4ccccn4)cc3[C@@]1(C)CCN2CC1CC1
- Ki (Mu-type opioid receptor [2]): 4.2 nM
- Ki [3]: 9.2 nM

SMILES: C[C@H]1C2Cc3ccc(Nc4ccncc4)cc3[C@@]1(C)CCN2CC1CC1
- Ki (Mu-type opioid receptor [2]): 18 nM
- Ki [3]: 2.9 nM

SMILES: CC(C)Nc1ccc2c(c1)[C@@]1(C)CCN(CC3CC3)C(C2)[C@@H]1C
- Ki [1]: 460 nM

SMILES: C[C@H]1C2Cc3ccc(N4CCOCC4)cc3[C@@]1(C)CCN2CC1CC1
- Ki [1]: 2800 nM
- Ratio [10]: 5

SMILES: C[C@H]1C2Cc3ccc(Nc4ccc(C(F)(F)F)cc4)cc3[C@@]1(C)CCN2CC1CC1
- Ki (Mu-type opioid receptor [2]): 13 nM
- Ki [3]: 11 nM
- Ratio [11]: 16

SMILES: C[C@H]1C2Cc3ccc(N=C(c4ccccc4)c4ccccc4)cc3[C@@]1(C)CCN2CC1CC1
- Ki (Mu-type opioid receptor [2]): 360 nM
- Ki [3]: 170 nM
- Ratio [12]: 1

SMILES: C[C@H]1C2Cc3ccc(N)cc3[C@@]1(C)CCN2CC1CC1
- Ki [1]: 110 nM

SMILES: C[C@H]1C2C(=O)c3ccc(O)cc3[C@@]1(C)CCN2CC1CC1
- Emax [4]: 80%
- Emax (Mu-type opioid receptor [5]): 40%
- Ki [3]: 1 nM
- EC50 (Mu-type opioid receptor [7]): 21 nM
- EC50 [8]: 3.3 nM

SMILES: C[C@H]1[C@H]2Cc3ccc(O)cc3[C@]1(C)CCN2CC1CC1 (stereo in doubt) [CYCLAZOCINE]
- EC50 [8]: 1.6 nM

SMILES: C[C@H]1[C@H]2Cc3ccc(N)cc3[C@@]1(C)CCN2C[C@@H]1CCCO1
- Emax [4]: 330%
- Ki (Mu-type opioid receptor [2]): 14 nM
- Ki [3]: 7.8 nM
- Ratio [13]: 47
- EC50 [8]: 70 nM

SMILES: C[C@H]1C2Cc3ccc(N(C)C)cc3[C@@]1(C)CCN2CC1CC1 (single isomer, unassigned; (+))
- Ki (Mu-type opioid receptor [2]): 50000 nM
- Ki [3]: 3000 nM

SMILES: CC[C@@]12CCN(CC3CC3)C(C(=O)c3ccc(N)cc31)[C@@H]2C (stereo in doubt; 44) [listing 2 of 2 here]
- Emax [4]: 100%
- Ratio [14]: 150
- Emax (Mu-type opioid receptor [5]): 60%

SMILES: CCNc1ccc2c(c1)[C@@]1(C)CCN(CC3CC3)C(C2)[C@@H]1C
- Ki [1]: 19 nM

SMILES: C[C@H]1[C@H]2Cc3ccc(O)cc3[C@@]1(C)CCN2C[C@@H]1CCCO1
- Emax [4]: 70%
- Ki (Mu-type opioid receptor [2]): 0.17 nM
- Ki [3]: 0.073 nM
- EC50 [8]: 4 nM

SMILES: CC[C@@]12CCN(CC3CC3)C(C(=O)c3ccc(N)cc31)[C@@H]2C (single isomer, unassigned; (+)) [listing 2 of 2 here]
- Ki (Mu-type opioid receptor [2]): 17 nM
- Ki [3]: 91 nM

SMILES: COc1ccc(CNc2ccc3c(c2)[C@@]2(C)CCN(CC4CC4)C(C3)[C@@H]2C)cc1
- Ki (Mu-type opioid receptor [2]): 7.8 nM
- Ki [3]: 71 nM

SMILES: Cc1ccc(Nc2ccc3c(c2)[C@@]2(C)CCN(CC4CC4)C(C3)[C@@H]2C)cc1
- Ki (Mu-type opioid receptor [2]): 0.91 nM
- Ki [3]: 0.57 nM
- Ratio [6]: 11

SMILES: C[C@H]1C2Cc3ccc(N4CCCC4)cc3[C@@]1(C)CCN2CC1CC1
- Ki [1]: 1800 nM

SMILES: C[C@H]1[C@H]2Cc3ccc(O)cc3[C@]1(C)CCN2CC1CC1 (stereo in doubt)
- Emax [4]: 90%

SMILES: COc1ccc(Nc2ccc3c(c2)[C@@]2(C)CCN(CC4CC4)C(C3)[C@@H]2C)cc1
- Ratio [15]: 29
- Ki (Mu-type opioid receptor [2]): 0.47 nM
- Ki [3]: 0.29 nM

SMILES: C[C@H]1C2Cc3ccc(N4CCN(C)CC4)cc3[C@@]1(C)CCN2CC1CC1
- Ratio [16]: 28
- Ki [1]: 250 nM
